Screening results (PubChem)
GASC1 inh = KDM4C (human) demethylase inhibition; Q9H3R0; GST-KDM4C 2-372, H3K9me3 peptide, LANCE TR-FRET; inhibition, % at 12.5 µM; actives 0.15% (n = 96,000);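 active means mean replicate inhibition above about 25%, with at least 55% of replicates also reaching it, limit read from the data, passing the limit was not always enough; inconclusive means only one of those two conditions met; inactive means neither condition met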
Target sequence (Q9H3R0 2-372 limits assumed): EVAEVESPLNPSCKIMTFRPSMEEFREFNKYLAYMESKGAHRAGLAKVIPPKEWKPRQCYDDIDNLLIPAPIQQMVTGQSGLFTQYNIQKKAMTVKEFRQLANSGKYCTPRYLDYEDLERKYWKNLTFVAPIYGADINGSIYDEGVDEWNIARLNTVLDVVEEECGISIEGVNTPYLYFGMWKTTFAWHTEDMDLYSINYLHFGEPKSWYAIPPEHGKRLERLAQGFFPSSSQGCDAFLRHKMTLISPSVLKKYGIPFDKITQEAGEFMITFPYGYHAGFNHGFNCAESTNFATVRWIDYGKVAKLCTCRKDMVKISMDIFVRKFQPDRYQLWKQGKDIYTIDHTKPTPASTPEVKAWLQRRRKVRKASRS
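System: N-terminal GST-fused human GASC-1 (KDM4C) fragment, residues 2-372 / Amount: 10 nM GST-KDM4C in enzyme reaction / Also added: H3K9me3 peptide with Fe(II)/2OG / Times: 30 min demethylation and 1 h detection at room temperature / Signal: LANCE TR-FRET / Read-out basis: Fall in 671/618 emission ratio as inhibition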
IDH1 mut inh = blocks human IDH1 R132H reductase activity; diaphorase/resazurin fluorescence, 60 min; inhibition, % at 10 µM; actives 0.18% (n = 70,000); in the data active means inhibition above about 34%; inconclusive means no clear call, values can overlap the other calls; inactive means below about 11%;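 further: 0% = DMSO and 100% = no enzyme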
T cruzi growth-1 = blocks T. cruzi growth in NIH3T3 culture; T. cruzi beta-gal in NIH3T3, GalScreen luminescence, 90 h; inhibition, % at 8.34 µM; actives 5.9% (n = 77,000);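 active means mean inhibition above about 93%, with at least 55% of replicates each passing it, limit read from the data, passing the limit was not always enough; inconclusive means only one of those two conditions holds; inactive means neither condition holds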
T cruzi growth-2 = Trypanosoma cruzi proliferation inhibition; shares compounds with T cruzi growth-1; T. cruzi beta-gal in NIH3T3, GalScreen luminescence, 90 h; inhibition, % at 8.35 µM; actives 72% (n = 5,600); AID 651739;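 active means mean replicate inhibition above about 95% and at least 55% of replicates individually reaching it, limit read from the data; inconclusive means only one of the two criteria is met; inactive means neither criterion is met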
T cruzi growth-3 = inhibitors of T. cruzi proliferation; actives 21% (n = 5,600); T. cruzi beta-gal in NIH3T3, GalScreen luminescence, 90 h; shares compounds with T cruzi growth-1; AID 651740; inhibition, % at 2.09 µM;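 active means mean inhibition above about 95%, with at least 55% of replicates also reaching it, limit read from the data; inconclusive means meets just one of the two conditions; inactive means meets neither condition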;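 further: plate controls were neutral control median for no effect and positive control median for full effect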
NIH3T3 tox = kills mouse NIH/3T3 fibroblasts. shares compounds with T cruzi growth-1. NIH/3T3 viability, CellTiter-Glo ATP luminescence, 90 h. cytotoxicity (signal decrease), % at 8.35 µM. actives 14% (n = 5,600);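 active means mean signal decrease across replicates above about 35% based on untreated-well scatter, with enough replicates individually passing, limit read from the data; inconclusive means no rule stated though some were filed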;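 further: 0% = median of neutral control wells and 100% = median of positive control wells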
NIH3T3 tox 2 = kills mouse NIH/3T3 fibroblasts | actives 56% (n = 5,600) | shares compounds with T cruzi growth-1 | inhibition, % at 24.9 µM | NIH/3T3 viability, CellTiter-Glo ATP luminescence, 90 h | AID 651744;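 active means mean loss of cell viability signal at or above a set limit, and enough replicates individually reaching it; inconclusive means meets only the mean limit or only the replicate share; inactive means meets neither condition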;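 further: 0% = median of neutral control wells and 100% = median of positive control wells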
* = called active by the depositor; u = inconclusive; x = not tested or not shown; ! = a repeat was not active. The sample as a whole holds a higher share of hits than the screen did.

SMILES	GASC1 inh	IDH1 mut inh	T cruzi growth-1	T cruzi growth-2	T cruzi growth-3	NIH3T3 tox	NIH3T3 tox 2
C[C@@H]1CCCCO[C@H](CN(C)CC2CCCCC2)[C@@H](C)CN([C@H](C)CO)C(=O)c2cc(NC(=O)Nc3ccc(C(F)(F)F)cc3)ccc2O1	-2	0	96	x	x	x	x
C[C@@H]1CCCCO[C@H](CN(C)S(=O)(=O)c2ccc(F)cc2)[C@H](C)CN([C@@H](C)CO)C(=O)c2cc(NS(=O)(=O)c3ccc(Cl)cc3)ccc2O1	0	x	92	x	x	x	x
C/C=C/c1ccc([C@@H]2[C@@H](CO)N3CCCCN(C(=O)Nc4ccccc4F)C[C@H]23)cc1	-1	x	39	x	x	x	x
O=C(Nc1ccc(F)cc1)N[C@@H]1CC[C@H](CCn2cc(-c3ccccc3F)nn2)O[C@@H]1CO	2	0	x	x	x	x	x
O=C(NCc1ccccn1)C1CCCN(S(=O)(=O)c2ccc(F)cc2)C1 (stereo unspecified)	x	0	x	x	x	x	x
O=C(Nc1cccc(F)c1)N1CCCCN2[C@@H](CO)[C@@H](c3ccc(C#Cc4cccnc4)cc3)[C@@H]2C1	0	x	100*	106*	100*	59*	103*
O=S(=O)(c1ccccc1)N1CCCCN2[C@@H](CO)[C@@H](c3ccc(-c4ccccc4F)cc3)[C@@H]2C1	-1	x	80	x	x	x	x
CCCN(C)C[C@H]1Oc2cc(-c3ccccc3F)ccc2S(=O)(=O)N([C@H](C)CO)C[C@H]1C	-1	0	58	x	x	x	x
O=C(Nc1cccc(F)c1)N1CCCCN2[C@@H](CO)[C@@H](c3ccc(C#Cc4ccccc4)cc3)[C@@H]2C1	0	x	79	x	x	x	x
COCC#Cc1ccc([C@H]2[C@@H](CO)N3CCCCN(C(=O)Nc4cc(F)ccc4F)C[C@H]23)cc1	1	x	101*	104*	62	-1	89*
C[C@@H]1CN([C@H](C)CO)C(=O)c2cc(C#CC3CCCCC3)cnc2O[C@H]1CN(C)S(=O)(=O)c1cccc(F)c1	1	0	x	x	x	x	x
CCOc1ccc(NC(=O)C(C)Sc2nc3ccccc3c(=O)n2-c2cccc(C)c2)cc1 (stereo unspecified)	x	-1	x	x	x	x	x
COc1cccc(-c2cc(=O)c3cc(OC)ccc3o2)c1	x	0	x	x	x	x	x
COc1ccccc1NC(=O)N1CCCCN2[C@H](CO)[C@@H](c3ccc(C#Cc4ccccc4)cc3)[C@@H]2C1	-1	x	49	x	x	x	x
C[C@@H]1CCCCO[C@H](CN(C)S(=O)(=O)c2ccc(F)cc2)[C@H](C)CN([C@H](C)CO)C(=O)c2cc(NC(=O)C3CCCCC3)ccc2O1	0	-2	u	112*	60	-5	11
C[C@@H]1CN([C@H](C)CO)C(=O)c2cc(NS(=O)(=O)c3ccc(Cl)cc3)ccc2O[C@H]1CN(C)S(=O)(=O)c1ccccc1	-2	x	37	x	x	x	x
Cc1ccc(S(=O)(=O)Nc2ccc3c(c2)C(=O)N([C@H](C)CO)C[C@@H](C)[C@H](CN(C)S(=O)(=O)c2cccs2)OCCCC[C@H](C)O3)cc1	-4	x	x	x	x	x	x
Cc1cc(C)cc(NC(=O)COc2ccc(N3CC(C(N)=O)CC3=O)cc2)c1 (stereo unspecified)	x	1	x	x	x	x	x
COc1ccc(C#Cc2ccc3c(c2)[C@@H]2[C@@H](CCN2C(=O)c2ccccc2F)[C@H](CO)N3)cc1	0	x	100*	93	19	-15	9
CO[C@H](CN(C)C(=O)Nc1ccc(C(F)(F)F)cc1)[C@@H](C)CN(Cc1ccccc1Cl)[C@H](C)CO	1	-1	98*	103*	69	45*	103*
COc1ccc(C#Cc2ccc([C@H]3[C@H]4CN(S(=O)(=O)c5ccccc5)CCCCN4[C@H]3CO)cc2)cc1	-1	x	107*	111*	99*	3	52*
CN1CCN(c2ccccc2NC(=O)COc2ccc([N+](=O)[O-])cc2)CC1	x	0	x	x	x	x	x
Cc1ccc(-c2ccc3c(c2)O[C@@H](CN(C)Cc2ccc(F)cc2)[C@@H](C)CN([C@H](C)CO)S3(=O)=O)cc1	1	0	92	x	x	x	x
CN(C)c1ccc2c(c1)[C@@H]1C[C@@H](CC(=O)NCc3ccc4c(c3)OCO4)O[C@@H](CO)[C@@H]1O2	13	-7	121*	106*	17	4	-1
C/C=C/c1ccc2c(c1)O[C@H](CN(C)S(=O)(=O)c1ccc(C)cc1)[C@H](C)CN([C@H](C)CO)S2(=O)=O	-2	-4	117*	107*	52	6	78*
SMILES	GASC1 inh	IDH1 mut inh	T cruzi growth-1	T cruzi growth-2	T cruzi growth-3	NIH3T3 tox	NIH3T3 tox 2
Cc1cc2nn(-c3ccc(F)cc3)nc2cc1NC(=O)COc1ccc(Br)cc1	x	0	x	x	x	x	x
COc1cccc(C#Cc2ccc3c(c2)[C@@H]2[C@@H](CCN2C(=O)c2ccccc2F)[C@H](CO)N3)c1	-1	x	x	x	x	x	x
C/C=C/c1ccc([C@H]2[C@@H](C#N)N(C(=O)Cc3ccccn3)[C@@H]2CO)cc1	-2	x	103*	98*	-1	3	u
N#Cc1c(NC(=O)CCCOc2ccc(Cl)cc2Cl)sc2c1CCCC2	x	0	x	x	x	x	x
O=S(=O)(c1ccccc1)N1C[C@H]2[C@@H](c3ccccc31)[C@@H](CO)N2Cc1ccc2c(c1)OCO2	-4	x	101*	101*	44	18	16
CN1CCN(C(=O)C[C@H]2CC[C@@H]3[C@H](COC[C@H](O)CN3Cc3cccc(Cl)c3)O2)CC1	3	x	-39	x	x	x	x
O=C(Nc1cccc(F)c1)N1CCCCN2[C@@H](CO)[C@H](c3ccc(C#Cc4cccnc4)cc3)[C@@H]2C1	-1	x	103*	103*	79	26	101*
CCOC(=O)c1cc(NC(=O)CSc2nc3ccccc3c(=O)[nH]2)ccc1Cl	x	0	x	x	x	x	x
COc1ccc(CN(C)C[C@@H]2OCCCC[C@H](C)Oc3ccc(NC(=O)C4CCCCC4)cc3C(=O)N([C@@H](C)CO)C[C@@H]2C)cc1	-1	4	69	x	x	x	x
C/S(=N\S(=O)(=O)c1cccc2nsnc12)c1ncc(Cl)cc1C(F)(F)F (stereo unspecified)	x	0	x	x	x	x	x
C[C@H](CO)N1C[C@H](C)[C@@H](CN(C)S(C)(=O)=O)Oc2ccc(NC(=O)C3CCCCC3)cc2CC1=O	0	0	11	x	x	x	x
C[C@H]1CN([C@@H](C)CO)C(=O)CCCn2cc(nn2)CO[C@@H]1CN(C)C(=O)C1CC1	-1	-2	4	x	x	x	x
Cc1ccc(-c2cnc3c(c2)C(=O)N([C@@H](C)CO)C[C@H](C)[C@H](CN(C)Cc2ccccc2F)O3)cc1	0	0	100*	107*	32	9	44*
Cn1c(=O)nc2n(-c3ccc(Cl)c(Cl)c3)c3ccccc3cc-2c1=O	x	1	x	x	x	x	x
